Test results as given in ChEMBL document CHEMBL4038269, “Design, synthesis and evaluation of novel feruloyl-donepezil hybrids as potential multitarget drugs for the treatment of Alzheimer's disease” (Eur J Med Chem, 2017).
The source made the active and inactive calls. The rule behind the calls is not given here.

How the values were obtained:
SH-SY5Y [1] = experiment: Antioxidant activity in human SH-SY5Y cells assessed as increase in GSH level at 20 uM by MCB probe based assay relative to control; type: functional; conditions: TDE = time-dependent effect
Outline: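 SH-SY5Y cells (DMEM, 10% FBS, 37 °C, 5% CO2) seeded at 2 x 10^4 cells/well and grown 24 h. Treated with 20 µM compound for 3-24 h. Then 50 µM monochlorobimane in PBS for 30 min at 37 °C. GSH fluorescence read at ex 360/em 465 nm, as % of control cells. Mean ± SD of three independent experiments.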

[2] = Selectivity ratio of IC50 for equine serum BuChE to IC50 Electrophorus electricus AChE
Mus musculus [3] = experiment: Anti-inflammatory activity in Swiss mouse assessed as reduction in carrageenan-induced paw edema at 100 umol/kg, po pretreated for 1 hr followed by carrageenan challenge after 3 hrs by plethysmometer; type: functional, organism-based
Outline: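 Adult male Swiss mice (22-28 g), fasted overnight, given vehicle (DMSO 2% in sterile saline) or 100 µmol/kg orally 1 h before intraplantar carrageenan. Methods give 400 µg/20 µl and n=10 per group; figure legend gives 100 µg/paw and n=8. Right hind paw volume read by plethysmometer at 1, 3 and 5 h. Reported as change in µL from basal volume, mean ± SEM.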

[4] = target: T1, Nuclear factor erythroid 2-related factor 2 (Homo sapiens) (UniProt Q16236); experiment: Induction of Nrf2 nuclear translocation in human SH-SY5Y cells assessed as Nrf2 binding to antioxidant response element at 20 uM measured after 1 to 6 hrs by TransAM ELISA; type: cell-based; conditions: TDE = time-dependent effect
T1 sequence (whole entry): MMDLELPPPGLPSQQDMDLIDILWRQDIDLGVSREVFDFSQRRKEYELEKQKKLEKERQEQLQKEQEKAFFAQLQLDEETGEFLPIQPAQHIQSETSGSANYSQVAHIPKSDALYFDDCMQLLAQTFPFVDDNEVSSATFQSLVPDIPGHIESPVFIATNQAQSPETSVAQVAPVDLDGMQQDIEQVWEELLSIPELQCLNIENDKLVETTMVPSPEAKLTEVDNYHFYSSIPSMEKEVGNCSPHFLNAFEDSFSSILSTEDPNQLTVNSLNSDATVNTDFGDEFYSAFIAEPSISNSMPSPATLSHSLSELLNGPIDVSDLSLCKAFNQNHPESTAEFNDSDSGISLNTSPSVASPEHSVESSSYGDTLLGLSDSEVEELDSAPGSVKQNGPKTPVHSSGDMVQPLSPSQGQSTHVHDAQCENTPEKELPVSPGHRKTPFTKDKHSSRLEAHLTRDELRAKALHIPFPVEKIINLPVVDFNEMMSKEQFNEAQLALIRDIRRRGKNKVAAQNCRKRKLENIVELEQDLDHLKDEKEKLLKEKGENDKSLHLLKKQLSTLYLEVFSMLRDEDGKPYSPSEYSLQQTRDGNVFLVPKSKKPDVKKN
Outline: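 SH-SY5Y cells seeded at 2×10^6 per 60 mm dish, grown 24 h, then given 20 µM compound for 1-6 h at 37 °C. Nuclear extracts prepared by kit. 20 µg nuclear protein tested for Nrf2 DNA binding by TransAM Nrf2 immunoassay. Expressed as % of control cells; mean ± SD of three experiments. Nrf2-transfected COS-7 cells served as positive control.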

SH-SY5Y [5] = experiment: Copper chelating activity in human SH-SY5Y cells assessed as reduction in CuSO4/H2O2-induced reactive oxygen species formation at 10 to 20 uM after 30 mins by DCFH-DA probe based fluorescence assay; type: functional, cell-based
Outline: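 SH-SY5Y cells seeded at 3 x 10^4 cells/well and preloaded with DCFH-DA (10 µg/mL, 30 min, room temperature). Then given compound (5, 10, 20 µM) with FeSO4/H2O2 or CuSO4/H2O2 for 30 min; metal 25 µM and H2O2 100 µM per figure legend. Fluorescence read at ex 485/em 535 nm, arbitrary units. Mean ± SD of three experiments.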

Mus musculus [6] = experiment: Neurotoxicity in Swiss mouse assessed as induction of motor impairment at 100 umol/kg, po measured after 1 hr by open filed test; type: toxicity, organism-based; conditions: in vivo
Outline: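 Male Swiss mice (n=8) given vehicle or compound orally 1 h before open-field test. Crossings of the central four and peripheral 12 squares counted separately.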

[7] = Metal chelating activity assessed as absorption maximum for compound-Fe2+ complex formation at 75 uM after 30 mins by UV-Vis spectrophotometric method (reference value: 237.2 nanometer); type: functional
Outline: (§1)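 UV-Vis spectra in ethanol of compound at 75 µM alone or after 30 min incubation with CuSO4, FeSO4, FeCl3 or ZnCl2 (150 µM). Absorption maxima recorded.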

SH-SY5Y [8] = experiment: Neuroprotective activity in human SH-SY5Y cells assessed as reduction in amyloid beta (1 to 42)-induced late neuronal death at 20 uM after 24 hrs by propidium iodide staining based fluorescence microscopic method; type: functional, cell-based
Outline: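 SH-SY5Y cells at 5×10^3 cells/well, grown 24 h, then compound (20 µM) with Aβ1-42 oligomers for 24 h at 37 °C; oligomers 10 µM in methods, 20 µM in legend. Stained with propidium iodide (25 µg/mL in PBS) for 10 min. Four random fields of 50–100 cells scored by fluorescence microscopy; dead cells % = PI-positive/total × 100.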

SH-SY5Y [9] = experiment: Neuroprotective activity in human SH-SY5Y cells assessed as reduction in amyloid beta (1 to 42)-induced exocytosis at 20 uM after 4 hrs by MTT dye based microscopic method; type: functional, cell-based
Outline: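 SH-SY5Y cells seeded at 3 x 10^4 cells/well, grown 24 h. Treated with compound (20 µM) plus Aβ1-42 oligomers (10 µM) for 4 h at 37 °C. Oligomers were prepared from HFIP-treated, DMSO-dissolved peptide and checked by TEM. MTT (5 mg/mL in PBS) added for 2 h. Cells inspected by light microscopy for needle-like exocytosed formazan crystals.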

[10] = Metal chelating activity assessed as absorption maximum for compound-Cu2+ complex formation at 75 uM after 30 mins by UV-Vis spectrophotometric method (reference value: 237.2 nanometer); type: functional; outline: as §1
[11] = Cytotoxicity against human SH-SY5Y cells assessed as reduction in cell viability at 40 uM after 24 hrs by MTT assay relative to control; type: cell-based; conditions: read-out: INH
Outline: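 SH-SY5Y cells seeded at 2 x 10^4 cells/well, grown 24 h, then exposed to compound 1.25–40 µM for 24 h at 37 °C. MTT (5 mg/mL in PBS) added for 2 h and formazan dissolved in isopropanol. Read at 570 nm, reference 690 nm. Viability loss reported as percent at the top concentration, 40 µM.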

Cholinesterase = Cholinesterase (Equus caballus, UniProt P81908); experiment: Inhibition of equine serum BuChE using butyrylthiocholine iodide as substrate pretreated for 10 mins followed by substrate addition measured at 12 secs interval for 5 mins by Ellman's method
Chain of Cholinesterase (P81908 whole entry): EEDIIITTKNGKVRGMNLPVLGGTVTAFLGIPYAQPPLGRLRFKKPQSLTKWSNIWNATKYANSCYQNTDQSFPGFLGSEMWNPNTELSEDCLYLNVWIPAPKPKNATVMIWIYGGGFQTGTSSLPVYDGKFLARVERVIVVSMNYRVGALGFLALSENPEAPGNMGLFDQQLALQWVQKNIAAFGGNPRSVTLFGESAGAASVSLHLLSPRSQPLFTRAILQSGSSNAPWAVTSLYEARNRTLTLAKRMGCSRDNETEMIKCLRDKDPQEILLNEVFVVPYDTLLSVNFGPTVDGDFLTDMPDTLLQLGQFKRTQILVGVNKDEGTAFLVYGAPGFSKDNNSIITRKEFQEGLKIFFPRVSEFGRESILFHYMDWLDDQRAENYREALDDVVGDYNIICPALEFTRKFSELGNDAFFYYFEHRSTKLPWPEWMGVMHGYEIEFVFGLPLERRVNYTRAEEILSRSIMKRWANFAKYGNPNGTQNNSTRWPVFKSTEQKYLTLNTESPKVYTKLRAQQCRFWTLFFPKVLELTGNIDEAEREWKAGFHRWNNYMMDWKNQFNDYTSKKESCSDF
Outline: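 Ellman assay in 0.1 M sodium phosphate pH 7.4, enzyme 0.5 U/mL, DTNB 10 mM; concentration series preincubated 10 min before butyrylthiocholine iodide ([…]); A412 over 5 min at 12 s intervals. IC50 from fitted concentration-response curves, geometric mean of independent experiments, each in triplicate; DMSO ≤0.2% final.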

With `COc1cc(/C=C/C(=O)OCC2CCN(Cc3ccccc3)CC2)ccc1O` the Activity (SH-SY5Y [1]) was “Tde”, the Ratio IC50 [2] was 53 and the Activity (Mus musculus [3]) was “Active”. For the same compound, the Activity [4] was “Tde”, the Activity (SH-SY5Y [5]) was “Active” and the Activity (Mus musculus [6]) was “Non-Toxic”. For the same compound, the Activity [7] was 249 nm, the Activity (SH-SY5Y [8]) was “Active” and the Activity (SH-SY5Y [9]) was “inactive”. For the same compound, the Activity [10] was 248 nm, the cytotoxicity at 24 h, 40 µM [11] was 6% and the IC50 (Cholinesterase) was 25 µM.
